These results are taken from ChEMBL document CHEMBL1142018, “Discovery and SAR of new benzazepines as potent and selective 5-HT(2C) receptor agonists for the treatment of obesity” (Bioorg Med Chem Lett, 2005).

Each structure is given as a SMILES string. pEC50: −log10 of the molar value. A value given as a limit tells only on which side of the number the result lay.

For assay [1], the target named is T1, 5-hydroxytryptamine receptor 2C (Homo sapiens, UniProt P28335).
T1 sequence (P28335 whole entry): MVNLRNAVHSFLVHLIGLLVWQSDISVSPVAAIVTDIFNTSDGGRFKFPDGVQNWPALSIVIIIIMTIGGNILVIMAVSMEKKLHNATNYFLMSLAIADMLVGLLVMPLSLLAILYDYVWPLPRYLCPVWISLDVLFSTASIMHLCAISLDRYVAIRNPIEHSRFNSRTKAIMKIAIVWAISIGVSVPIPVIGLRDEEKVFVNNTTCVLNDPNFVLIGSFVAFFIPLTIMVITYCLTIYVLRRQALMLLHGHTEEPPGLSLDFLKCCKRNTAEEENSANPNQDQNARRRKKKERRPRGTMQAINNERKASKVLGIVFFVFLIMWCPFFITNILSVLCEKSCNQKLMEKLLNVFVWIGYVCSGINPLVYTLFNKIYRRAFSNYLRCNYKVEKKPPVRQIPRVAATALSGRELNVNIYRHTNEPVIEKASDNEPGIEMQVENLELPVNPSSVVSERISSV
Put plainly: Effective concentration towards 5-hydroxytryptamine 2C receptors transfected in HEK293 cells was determined by measuring [3H]phosphoinositol release. It counts as functional, cell-based. A digest of the protocol: (§1)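 Functional agonism at human 5-HT2A, 5-HT2B or 5-HT2C receptors (the 2C as the INI isoform). Receptors were transiently transfected into HEK-293 cells, and the read-out was [³H]phosphoinositol turnover.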

The target in assay [2] is T2, 5-hydroxytryptamine receptor 2A (Homo sapiens, UniProt P28223). Put plainly: Effective concentration towards 5-hydroxytryptamine 2A receptors transfected in HEK293 cells was determined by measuring [3H]phosphoinositol release. As to conditions: for pEC50: read-out: EC50; call rule not given here. It counts as functional, cell-based. A digest of the protocol: as §1
T2 sequence (P28223 whole entry): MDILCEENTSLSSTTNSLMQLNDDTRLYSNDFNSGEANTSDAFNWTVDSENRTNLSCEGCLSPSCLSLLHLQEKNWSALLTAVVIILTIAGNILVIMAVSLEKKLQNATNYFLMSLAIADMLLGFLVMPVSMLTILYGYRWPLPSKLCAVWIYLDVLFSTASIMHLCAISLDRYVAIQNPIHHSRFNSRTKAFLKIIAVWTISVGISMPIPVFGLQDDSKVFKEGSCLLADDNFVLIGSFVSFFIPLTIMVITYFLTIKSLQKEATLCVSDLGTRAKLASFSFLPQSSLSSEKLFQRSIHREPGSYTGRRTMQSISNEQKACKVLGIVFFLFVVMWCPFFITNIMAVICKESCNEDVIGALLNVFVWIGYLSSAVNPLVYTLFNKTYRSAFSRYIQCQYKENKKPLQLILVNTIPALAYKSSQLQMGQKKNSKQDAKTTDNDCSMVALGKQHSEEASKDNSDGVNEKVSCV
In assay [3] the target is T3, 5-hydroxytryptamine receptor 2B (Homo sapiens, UniProt P41595). Put plainly: Effective concentration towards 5-hydroxytryptamine 2B receptors transfected in HEK293 cells was determined by measuring [3H]phosphoinositol release. Format: functional, cell-based. Particulars: for pEC50: read-out: EC50. A digest of the protocol: as §1
T3 sequence (P41595 whole entry): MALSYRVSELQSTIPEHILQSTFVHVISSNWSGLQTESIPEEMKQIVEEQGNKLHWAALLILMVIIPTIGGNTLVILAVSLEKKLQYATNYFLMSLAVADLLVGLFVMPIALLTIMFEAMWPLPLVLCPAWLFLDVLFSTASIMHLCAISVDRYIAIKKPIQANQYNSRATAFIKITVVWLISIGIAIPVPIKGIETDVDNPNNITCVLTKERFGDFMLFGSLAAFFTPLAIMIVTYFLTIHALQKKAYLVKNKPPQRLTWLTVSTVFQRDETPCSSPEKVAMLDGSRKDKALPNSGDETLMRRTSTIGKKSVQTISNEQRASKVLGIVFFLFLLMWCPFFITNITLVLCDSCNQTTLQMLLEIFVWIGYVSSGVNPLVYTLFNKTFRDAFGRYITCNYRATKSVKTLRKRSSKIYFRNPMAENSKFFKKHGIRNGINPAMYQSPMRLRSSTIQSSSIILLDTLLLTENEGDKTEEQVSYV
The next assay deals with Rattus norvegicus. As to the kind of experiment: Effect on food intake after 6 hr of injection of compound by oral gavage and compared to vehicle control rats (n = 8); decreased food intake by range 10-40 mg/kg. Format: functional.
Assay [4] deals with T4, 5-hydroxytryptamine receptor 2C (Homo sapiens) (UniProt P28335).
T4 sequence (whole entry): T1 sequence (P28335 whole entry)
Put plainly: Percentage maximum response relative to serotonin towards 5-hydroxytryptamine 2C receptor in HEK293 cells. It counts as functional, cell-based. A digest of the protocol: as §1

The target of assay [5] is T2, 5-hydroxytryptamine receptor 2A. As to the kind of experiment: Percentage maximum response relative to serotonin towards 5-hydroxytryptamine 2A receptor in HEK293 cells. It counts as functional, cell-based. A digest of the protocol:
as §1

Assay [6] deals with T3, 5-hydroxytryptamine receptor 2B. Put plainly: Percentage maximum response relative to serotonin towards 5-hydroxytryptamine 2B receptor in HEK293 cells. Format: functional, cell-based. A digest of the protocol: as §1
The target is the same in assay [7]. As to the kind of experiment: Percentage maximum response relative to serotonin towards 5-hydroxytryptamine 2B receptor at 10 uM concentration in HEK293 cells. Format: functional, cell-based.
Setting [8] is: Rattus norvegicus, po, 6 h, read-out: ED50.

Broadly, the pEC50 is the negative decadic logarithm of the EC50, by convention in mol/L. Regarding `CC1CNCCc2cc(O)c(Br)cc21` (configuration not stated), the pEC50 in assay [1] is 8.52; in assay [2], 7.20; in assay [3] it was 6.72.

One may read the ED50 as the dose that gives a 50% effect, or the effect in half of the subjects. As to `CC1CNCCc2cc(F)c(Cl)cc21` (configuration not stated), in the assay on Rattus norvegicus (setting [8]), the ED50 was 40 mg/kg. Moreover, the pEC50 in assay [1] is 8.15; in assay [2] it was 7.14; in assay [3] it was 6.44.

As for `COc1cc2c(cc1Br)C(C(C)C)CNCC2` (configuration not stated), the figures for the pEC50 in assay [1] and in assay [3] were 6.80 and 6.00, respectively. The EC50 entry in assay [2] (hek293) is given as “Not Active”.

With `CC(C)Oc1cc2c(cc1Br)C(C)CNCC2` (configuration not stated), the results for the pEC50 in assay [1], in assay [2] and in assay [3] were 7.17, 7.01 and 6.64, respectively.

As to `CC1CNCCc2ccccc21` (configuration not stated), the pEC50 in assay [1] is 6.47; in assay [2] it was 5.80; in assay [3], less than 5.30.

For `CCOc1cc2c(cc1Br)C(C)CNCC2` (configuration not stated), the values for the pEC50 in assay [1], in assay [2] and in assay [3] were 7.55, 6.96 and 6.74, respectively.

As to `CC1CNCCc2ccc(Cl)c(Cl)c21` (configuration not stated), the ED50 with Rattus norvegicus (setting [8]) came out at 40 mg/kg. The negative-log EC50 (pEC50) in assay [1] was 8.22; in assay [2], 6.66; in assay [3] it was 5.74.

On to `Clc1ccc2c(c1)CCNCC2`, for which the Maximum response worked out at 85% in assay [4], 100% in assay [5] and 100% in assay [6]. Moreover, the pEC50 is 7.92 in assay [1], 7.05 in assay [2] and 6.00 in assay [3].

As for `CC1CNCCc2cccc(Cl)c21` (configuration not stated), the pEC50 in assay [1] is 6.03; in assay [2], less than 5.30; in assay [3] it was less than 5.30.

For `CC1CNCCc2ccc(Cl)c(F)c21` (configuration not stated), the ED50 with Rattus norvegicus (setting [8]) was 40 mg/kg. The pEC50 was 7.66 in assay [1], 6.08 in assay [2] and less than 5.00 in assay [3].

Consider `C[C@@H]1CNCCc2ccc(Cl)c(Cl)c21`, for which the Maximum response in assay [4] was 90%; in assay [5] it was 35%; in assay [7], 25%. Moreover, the pEC50 was 8.52 in assay [1] and 6.87 in assay [2].

As to `C[C@@H]1CNCCc2ccc(Cl)cc21`, the Maximum response in assay [4] worked out at 100%; in assay [5] it was 70%; in assay [6], 100%.

As for `C[C@H]1CNCCc2ccc(Cl)c(Cl)c21`, the Maximum response turned out to be 85% in assay [4] and 100% in assay [5]. Moreover, the pEC50 in assay [1] is 6.64; in assay [2], 5.62; in assay [3], less than 5.00.

`COc1cc2c(cc1Br)C(C)CNCC2` (configuration not stated): the ED50 in the assay with Rattus norvegicus (setting [8]) is 40 mg/kg. Also, the pEC50 in assay [1] was 8.30; in assay [2], 7.10; in assay [3], 7.00.

`C[C@H]1CNCCc2ccc(Cl)cc21`: the Maximum response in assay [4] was found to be 100%; in assay [5] it was 70%; in assay [6] it was 100%.

For the molecule `COc1cc2c(cc1Br)CCNCC2`, the pEC50 was 8.10 in assay [1], 7.00 in assay [2] and 6.40 in assay [3].

For the molecule `COc1cc2c(cc1Br)[C@@H](C)CNCC2`, the values for the pEC50 in assay [1], in assay [2] and in assay [3] were 8.52, 7.10 and 6.66, respectively.

`COc1cc2c(cc1Cl)C(C)CNCC2` (configuration not stated): the ED50 with Rattus norvegicus (setting [8]) was 40 mg/kg. Moreover, the values for the negative logarithm of the EC50 (pEC50) in assay [1], in assay [2] and in assay [3] were 7.96, 7.10 and 6.85, respectively.

Take `CC1CNCCc2ccc(Br)cc21` (configuration not stated): the pEC50 in assay [1] is 7.92; in assay [2] it was 6.29; in assay [3], 5.82.

As for `CC1CNCCc2c(Cl)cc(Cl)cc21` (configuration not stated), the pEC50 in assay [1] was 7.70; in assay [2], 6.77; in assay [3] it was 6.08.

As for `CC1CNCCc2cc(OCc3ccccc3)c(Br)cc21` (configuration not stated), the pEC50 in assay [1] is 7.25; in assay [2], 7.66; in assay [3], less than 5.00.

As to `COc1ccc2c(c1)CCNCC2C` (configuration not stated), the figures for the pEC50 in assay [1] and in assay [2] were 5.70 and less than 5.00, respectively. The EC50 result in assay [3] (hek293) was “Not Active”.

Regarding `CC1CNCCc2cc(Cl)ccc21` (configuration not stated), the pEC50 in assay [1] was 7.46; in assay [2] it was 6.82; in assay [3], 6.28.

For `COc1cc2c(cc1C(F)(F)F)C(C)CNCC2` (configuration not stated), the pEC50 in assay [1] is 8.40; in assay [2] it was 7.38; in assay [3], 6.89.

With `CC1CNCCc2c(Cl)cccc21` (configuration not stated), the pEC50 in assay [1] was 6.07; in assay [2], less than 5.30; in assay [3], less than 5.30.

For `CC1CNCCc2ccc(Cl)cc21` (configuration not stated), in the assay with Rattus norvegicus (setting [8]), the ED50 worked out at 40 mg/kg.

On to `COc1ccc2c(c1)C(C)CNCC2` (configuration not stated), for which the pEC50 was 6.38 in assay [1], 6.03 in assay [2] and 6.11 in assay [3].

Take `CCC1CNCCc2cc(OC)c(Br)cc21` (configuration not stated): the pEC50 in assay [1] was 7.96; in assay [2], 7.00; in assay [3], 7.40.

Molecule `COc1cc2c(cc1I)C(C)CNCC2` (configuration not stated) returned an ED50 with Rattus norvegicus of 40 mg/kg. Besides, the values for the pEC50 in assay [1], in assay [2] and in assay [3] were 8.70, 7.21 and 7.19, respectively.

As for `CC1CNCCc2ccc(F)cc21` (configuration not stated), the pEC50 in assay [1] is 6.39; in assay [2] it was 5.80; in assay [3] it was less than 5.00.

Regarding `COc1cc2c(cc1Br)[C@H](C)CNCC2`, the pEC50 was 8.30 in assay [1], 7.52 in assay [2] and 7.52 in assay [3].

As to `CC1CNCCc2cc(Cl)c(Cl)cc21` (configuration not stated), the ED50 in the assay with Rattus norvegicus (setting [8]) was 40 mg/kg. Moreover, the pEC50 in assay [1] is 8.40; in assay [2], 7.80; in assay [3], 7.11.

For `CC1CNCCc2ccc(C(F)(F)F)cc21` (configuration not stated), the ED50 with Rattus norvegicus (setting [8]) was 40 mg/kg. The pEC50 in assay [1] is 8.15; in assay [2], 7.00; in assay [3], 6.42.
